Laboratory results from ChEMBL document CHEMBL1131093, “ATP-Citrate lyase as a target for hypolipidemic intervention. 2. Synthesis and evaluation of (3R,5S)-omega-substituted-3-carboxy-3, 5-dihydroxyalkanoic acids and their gamma-lactone prodrugs as inhibitors of the enzyme in vitro and in vivo” (J Med Chem, 1998).

Assays:
[1] = tested on: HepG2; test: Inhibition of ATP levels in HepG2 cells was measured at 10 uM concentration.; assay type: functional, Homo sapiens; parameters: scale not given: the % may be the effect or the level left
Method in brief: (§1)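 Compounds were applied to HepG2 cells as their γ-lactone prodrugs. De novo cholesterol synthesis, fatty acid synthesis and cellular ATP levels were each expressed as % of control. Significance was marked at p < 0.001.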

[2] = tested on: HepG2; test: Inhibition of ATP levels in HepG2 cells was measured at 3 uM concentration.; assay type: functional, Homo sapiens; parameters: scale not given: the % may be the effect or the level left; method in brief: as §1
[3] = tested on: HepG2; test: Inhibition of cholesterol synthesis in HepG2 cells was measured at 10 uM concentration.; assay type: functional, Homo sapiens; parameters: scale not given: the % may be the effect or the level left; method in brief: as §1
[4] = tested on: HepG2; test: Inhibition of cholesterol synthesis in HepG2 cells was measured at 3 uM concentration.; assay type: functional, Homo sapiens; parameters: scale not given: the % may be the effect or the level left; method in brief: as §1
[5] = tested on: HepG2; test: Inhibition of fatty acid synthesis in HepG2 cells was measured at 3 uM concentration.; assay type: functional, Homo sapiens; parameters: scale not given: the % may be the effect or the level left; method in brief: as §1
[6] = tested on: Rattus norvegicus; test: % Reduction of plasma triglyceride in the rat was measured at dose 37.5 mg/kg/d; assay type: functional
Method in brief: (§2)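 Male Sprague-Dawley rats were kept on a reverse 12 h light/12 h dark cycle with free access to RM1 powdered diet and water. Compound was given orally by gavage as two doses 24 h apart. Blood was drawn mid dark cycle, 4 h after the second dose, into EDTA. Plasma was separated at 1500g for 15 min. Triglyceride was measured enzymatically (GPO-PAP) and reported as % reduction from control.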

[7] = tested on: Rattus norvegicus; test: % Reduction of plasma triglyceride in the rat was measured at dose 75 mg/kg/d; assay type: functional; method in brief: as §2
[8] = tested on: HepG2; test: Inhibition of fatty acid synthesis in HepG2 cells was measured at 10 uM concentration.; assay type: functional, Homo sapiens; parameters: scale not given: the % may be the effect or the level left; method in brief: as §1
[9] = biological target: T1, ATP-citrate synthase (Homo sapiens, UniProt P53396); test: Inhibitory activity against human recombinant ATP-Citrate Lyase (ACL) enzyme
T1 sequence (P53396 whole entry): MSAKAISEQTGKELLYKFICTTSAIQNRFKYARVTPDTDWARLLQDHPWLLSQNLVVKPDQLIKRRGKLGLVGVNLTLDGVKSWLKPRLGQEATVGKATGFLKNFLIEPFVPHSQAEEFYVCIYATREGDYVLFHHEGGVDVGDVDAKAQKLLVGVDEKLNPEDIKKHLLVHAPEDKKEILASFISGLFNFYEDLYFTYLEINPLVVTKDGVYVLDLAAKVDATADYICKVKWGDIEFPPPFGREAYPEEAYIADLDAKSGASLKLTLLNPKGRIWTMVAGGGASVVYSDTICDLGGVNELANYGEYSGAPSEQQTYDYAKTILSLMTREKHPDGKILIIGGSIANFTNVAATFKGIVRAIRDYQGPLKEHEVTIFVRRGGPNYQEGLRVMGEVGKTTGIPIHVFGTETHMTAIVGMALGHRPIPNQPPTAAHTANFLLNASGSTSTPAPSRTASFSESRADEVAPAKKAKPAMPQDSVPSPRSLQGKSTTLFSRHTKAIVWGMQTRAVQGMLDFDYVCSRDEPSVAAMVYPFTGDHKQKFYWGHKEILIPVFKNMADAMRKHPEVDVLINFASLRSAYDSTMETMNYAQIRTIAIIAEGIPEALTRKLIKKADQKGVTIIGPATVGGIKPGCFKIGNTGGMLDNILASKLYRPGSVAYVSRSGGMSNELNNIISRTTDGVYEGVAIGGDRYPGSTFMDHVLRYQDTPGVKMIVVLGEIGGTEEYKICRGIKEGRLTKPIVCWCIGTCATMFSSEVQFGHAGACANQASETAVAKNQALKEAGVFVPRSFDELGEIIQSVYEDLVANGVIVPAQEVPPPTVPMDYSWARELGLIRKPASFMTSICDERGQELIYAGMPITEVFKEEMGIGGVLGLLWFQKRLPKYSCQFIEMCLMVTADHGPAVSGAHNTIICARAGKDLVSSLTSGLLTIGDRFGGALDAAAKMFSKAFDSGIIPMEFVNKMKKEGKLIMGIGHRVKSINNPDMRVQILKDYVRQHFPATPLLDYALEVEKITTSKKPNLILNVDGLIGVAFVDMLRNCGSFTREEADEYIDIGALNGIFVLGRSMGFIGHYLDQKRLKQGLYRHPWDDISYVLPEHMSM
Method in brief: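 Human recombinant ATP-citrate lyase was used. Lactone intermediates were hydrolysed with aqueous NaOH to the hydroxy acid before being added to the enzyme buffer mix. Potency was reported as the reversible Ki.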

[10] = biological target: T2, ATP-citrate synthase (Rattus norvegicus, UniProt P16638); test: Inhibitory activity was tested against ATP-Citrate Lyase (ACL) enzyme in rat
T2 sequence (P16638 whole entry): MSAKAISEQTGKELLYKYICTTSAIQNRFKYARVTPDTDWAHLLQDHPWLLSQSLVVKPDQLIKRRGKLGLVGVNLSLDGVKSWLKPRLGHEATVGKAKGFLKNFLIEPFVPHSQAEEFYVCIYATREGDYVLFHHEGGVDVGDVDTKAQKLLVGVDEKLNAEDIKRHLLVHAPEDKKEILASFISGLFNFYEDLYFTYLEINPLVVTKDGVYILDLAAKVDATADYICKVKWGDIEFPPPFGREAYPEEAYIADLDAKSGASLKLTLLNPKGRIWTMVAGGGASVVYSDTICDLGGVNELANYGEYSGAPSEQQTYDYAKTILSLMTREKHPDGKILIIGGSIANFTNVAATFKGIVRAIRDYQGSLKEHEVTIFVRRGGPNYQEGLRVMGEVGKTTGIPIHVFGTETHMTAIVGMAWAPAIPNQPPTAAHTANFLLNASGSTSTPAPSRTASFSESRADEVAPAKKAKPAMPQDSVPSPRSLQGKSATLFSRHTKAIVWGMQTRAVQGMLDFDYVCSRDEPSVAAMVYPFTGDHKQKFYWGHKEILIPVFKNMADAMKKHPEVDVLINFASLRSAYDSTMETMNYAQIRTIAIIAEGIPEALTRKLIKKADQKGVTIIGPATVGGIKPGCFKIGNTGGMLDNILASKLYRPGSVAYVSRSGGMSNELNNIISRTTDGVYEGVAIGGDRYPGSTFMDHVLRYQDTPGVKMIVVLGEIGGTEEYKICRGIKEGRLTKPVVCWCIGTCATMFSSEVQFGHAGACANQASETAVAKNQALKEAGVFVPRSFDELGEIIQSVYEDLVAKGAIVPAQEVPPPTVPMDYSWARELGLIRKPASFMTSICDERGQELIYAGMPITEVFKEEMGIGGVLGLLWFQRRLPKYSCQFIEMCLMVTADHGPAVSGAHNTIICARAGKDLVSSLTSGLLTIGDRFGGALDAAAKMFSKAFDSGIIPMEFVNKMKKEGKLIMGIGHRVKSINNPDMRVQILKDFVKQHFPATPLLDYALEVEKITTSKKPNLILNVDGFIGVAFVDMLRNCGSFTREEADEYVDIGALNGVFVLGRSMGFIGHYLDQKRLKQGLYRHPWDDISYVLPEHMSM

[11] = biological target: T3, ATP-citrate synthase (Homo sapiens) (UniProt P53396); test: Inhibitory activity was tested against human recombinant ATP-Citrate Lyase (ACL) enzyme at 100 uM
T3 sequence (whole entry): T1 sequence (P53396 whole entry)

[12] = biological target: T2, ATP-citrate synthase; test: Inhibitory activity was tested against rat ATP-Citrate Lyase (ACL) enzyme

| Compound | Ki [9] | further results |
| --- | --- | --- |
| O=C(O)C[C@@]1(O)C[C@@H](CCCCCCc2ccc(Cl)cc2Cl)OC1=O | – | Control [1]: 97%; Control [2]: 97%; Control [3]: 53%; Control [4]: 98%; Control [5]: 114%; Reduction [6]: 31%; Reduction [7]: 56%; Control [8]: 74% |
| O=C(O)C[C@@](O)(C[C@H](O)CCCCCn1cc([N+](=O)[O-])c2cc(Cl)ccc21)C(=O)O | 64000 nM | – |
| COc1ccc(-c2cc(Cl)ccc2CCCCCC[C@@H](O)C[C@](O)(CC(=O)O)C(=O)O)cc1 | 5100 nM | – |
| O=C(O)C[C@@](O)(C[C@H](O)CCCCCn1ccc2cc(Cl)cc(Cl)c21)C(=O)O | 1800 nM | – |
| Cc1cn(-c2cc(Cl)ccc2CCCCCC[C@@H](O)C[C@](O)(CC(=O)O)C(=O)O)cc1C (stereo in doubt; 58) | 300 nM | – |
| O=C(O)C[C@](O)(C(=O)O)[C@@H](O)CCCCCCCc1ccc(Cl)cc1Cl | 5700 nM | – |
| O=C(O)C[C@@](O)(C[C@@H](O)CCCCCCc1ccc(Cl)cc1Cl)C(=O)O | 2000 nM | – |
| O=C(O)C[C@@](O)(C[C@H](O)CCCCCCc1ccc(Cl)cc1-c1ccc(F)cc1)C(=O)O | 2700 nM | – |
| O=C(O)C[C@@](O)(CCCCCCCCc1ccc(Cl)cc1Cl)C(=O)O | – | Ki [10]: 2900 nM |
| N[C@H](C(=O)O)[C@@](O)(CC(=O)O)C(=O)O | – | Ki [10]: 11000 nM |
| O=C(O)C[C@@](O)(C[C@H](O)CCCCCn1cc(Cc2ccccc2)c2cc(Cl)ccc21)C(=O)O | 2900 nM | – |
| O=C(O)C[C@@](O)(C[C@H](O)CCCCn1ccc2cc(Cl)ccc21)C(=O)O | 160000 nM | – |
| O=C(O)C[C@@](O)(C[C@H](O)CCCCCCc1ccc(Cl)cc1OCc1ccccc1)C(=O)O | 1100 nM | – |
| Cc1cn(-c2cc(Cl)ccc2CCCCCC[C@@H](O)C[C@](O)(CC(=O)O)C(=O)O)cc1C (stereo in doubt; (-)-58) | 340 nM | – |
| O=C(O)C[C@@](O)(C[C@H](O)CCCCCn1c2c(c3cc(Cl)ccc31)CCCC2)C(=O)O | 2900 nM | – |
| COc1cc(Cl)ccc1CCCCCC[C@@H](O)C[C@](O)(CC(=O)O)C(=O)O | 19000 nM | – |
| Cc1cc2cc(Cl)ccc2n1CCCCC[C@@H](O)C[C@](O)(CC(=O)O)C(=O)O | 13000 nM | – |
| O=C(O)C[C@@](O)(C[C@H](O)CCCCCn1ccc2cc(Cl)ccc21)C(=O)O | 3500 nM | – |
| O=C(O)[C@H](O)[C@@](O)(C[C@H](O)CCCCCCc1ccc(Cl)cc1Cl)C(=O)O | 550 nM | – |
| O=C(O)[C@@H](O)[C@@](O)(C[C@H](O)CCCCCCc1ccc(Cl)cc1Cl)C(=O)O | 620 nM | – |
| O=C(O)C[C@@](O)(C[C@H](O)CCCCCn1c(-c2ccccc2)cc2cc(Cl)ccc21)C(=O)O | 370 nM | – |

| Compound | Ki [9] | further results |
| --- | --- | --- |
| O=C(O)C[C@@](O)(C[C@H](O)CCCCCCn1ccc2cc(Cl)ccc21)C(=O)O | 3200 nM | – |
| O=C(O)C[C@@](O)(C[C@H](O)CCCCCCc1ccc(Cl)cc1O)C(=O)O | – | inhibition [11]: 24% |
| O=C(O)C[C@@](O)(C[C@H](O)CCCCCCc1ccc(Cl)cc1Cl)C(=O)O (stereo in doubt; (-)-45) | 770 nM | Ki [12]: 700 nM |
| Cc1cn(CCCCC[C@@H](O)C[C@](O)(CC(=O)O)C(=O)O)c2ccc(Cl)cc12 | 9500 nM | – |
| O=C(O)C[C@@]1(O)C[C@@H](CCCCCCc2ccc(Cl)cc2COc2ccccc2)OC1=O | – | Reduction [6]: 22%; Reduction [7]: 34% |
| O=C(O)C[C@@](O)(C[C@H](O)CCCCCC1c2ccccc2-c2cc(Cl)ccc21)C(=O)O (some centres undefined) | 220 nM | – |
| Cc1ccc(-c2cc(Cl)ccc2CCCCCC[C@@H](O)C[C@](O)(CC(=O)O)C(=O)O)cc1 | 2700 nM | – |
| O=C(O)C[C@](O)(C(=O)O)[C@@H](O)CCCCCCCCc1ccc(Cl)cc1Cl | 18000 nM | – |
| O=C(O)C[C@@](O)(C[C@H](O)CCCCCCc1ccc(Cl)cc1-c1ccccc1)C(=O)O | 750 nM | – |
| O=C(O)C[C@@](O)(C[C@H](O)CCCCCn1c2ccccc2c2cc(Cl)ccc21)C(=O)O | 710 nM | – |
| O=C(O)C[C@@](O)(C[C@H](O)CCCCCn1cc(-c2ccccc2)c2cc(Cl)ccc21)C(=O)O | 11000 nM | – |
| O=C(O)C[C@@](O)(CC(=O)CCCCCCc1ccc(Cl)cc1Cl)C(=O)O | – | Ki [12]: 1200 nM |
| O=C(O)C[C@@]1(O)C[C@@H](CCCCCn2c3ccccc3c3cc(Cl)ccc32)OC1=O | – | Reduction [6]: 16%; Reduction [7]: 33% |
| O=C(O)C[C@@](O)(C[C@H](O)CCCCCCc1ccc(Cl)cc1-n1cccc1)C(=O)O | 3900 nM | – |
| O=C(O)C[C@@](O)(C[C@H](O)CCCCCCc1ccc(Cl)cc1Cl)C(=O)O (stereo in doubt; (+)-45) | 880 nM | Ki [12]: 700 nM |
| O=C(O)C[C@@](O)(C[C@H](O)CCCCCCc1ccc(Cl)cc1-c1ccc(Cl)cc1Cl)C(=O)O | 21000 nM | – |
| O=C(O)C[C@@](O)(C[C@H](O)CCCCCCc1ccc(Cl)cc1-c1ccc(Cl)cc1)C(=O)O | 5000 nM | – |
| Cc1ccc(C)n1-c1cc(Cl)ccc1CCCCCC[C@@H](O)C[C@](O)(CC(=O)O)C(=O)O | – | inhibition [11]: 67% |
| O=C(O)C[C@@]1(O)C[C@@H](CCCCCC2c3ccccc3-c3cc(Cl)ccc32)OC1=O (some centres undefined) | – | Reduction [6]: 5%; Reduction [7]: 16% |
| O=C(O)C[C@@](O)(C[C@H](O)CCCCCn1ccc2ccc(Cl)cc21)C(=O)O | 41000 nM | – |
| Cc1cn(-c2cc(Cl)ccc2CCCCCC[C@@H](O)C[C@](O)(CC(=O)O)C(=O)O)cc1C (stereo in doubt; (+)-58) | 580 nM | – |
